# ChEMBL document CHEMBL1132958, “Design of monocyclic (1-3) and dicyclic (1-3/4-10) gonadotropin releasing hormone (GnRH) antagonists” (J Med Chem, 2000)
# Target: T1, Gonadotropin-releasing hormone receptor (Rattus norvegicus, UniProt P30969)
# T1 sequence (P30969 whole entry): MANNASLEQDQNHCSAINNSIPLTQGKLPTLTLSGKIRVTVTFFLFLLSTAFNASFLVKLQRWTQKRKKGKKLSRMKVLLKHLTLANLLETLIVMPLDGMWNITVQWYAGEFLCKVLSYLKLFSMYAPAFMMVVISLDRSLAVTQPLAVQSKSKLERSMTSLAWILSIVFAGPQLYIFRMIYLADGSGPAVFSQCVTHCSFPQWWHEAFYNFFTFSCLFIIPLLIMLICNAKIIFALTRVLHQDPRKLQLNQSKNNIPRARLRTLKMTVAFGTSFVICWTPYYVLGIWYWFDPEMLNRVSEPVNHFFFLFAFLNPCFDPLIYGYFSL
# Assay: Competitive radioligand binding assay for rat Gonadotropin-releasing hormone receptor cells stably transfected in human HEK293
# Procedure, shortened: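 Membranes from HEK-293 cells stably expressing rat GnRH receptor (5% sucrose homogenate; nuclei removed at 3000g, membranes pelleted at 20000g, 4 °C), 7 µg protein in 10 mM Hepes pH 7.5, 150 mM NaCl, 0.1% BSA. Competitor at varying concentrations vs des-Gly10-[125I-Tyr5,DAla6,NMeLeu7,Pro9-NHEt]GnRH (~100 000 cpm), 90 min; PEI-coated GF/C filtration, PBS wash, γ counting. Ki by nonlinear least-squares fit; ≥3 independent experiments, mean ± SEM.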
row,SMILES,Ki
1,CC(=O)N[C@@H]1CC(=O)NCC(=O)NCCCC[C@H](C(=O)N[C@@H](CO)C(=O)N[C@@H](Cc2ccc(O)cc2)C(=O)N[C@H](Cc2ccc3ccccc3c2)C(=O)N[C@@H](CC(C)C)C(=O)N[C@@H](CCCN=C(N)N)C(=O)N2CCC[C@H]2C(=O)N[C@H](C)C(N)=O)NC(=O)[C@@H](Cc2ccc(Cl)cc2)NC1=O,140 pM
2,CC(=O)N[C@@H]1CC(=O)NCCC(=O)NC[C@H](C(=O)N[C@@H](CO)C(=O)N[C@@H](Cc2ccc(O)cc2)C(=O)N[C@H](Cc2ccc3ccccc3c2)C(=O)N[C@@H](CC(C)C)C(=O)N[C@@H](CCCN=C(N)N)C(=O)N2CCC[C@H]2C(=O)N[C@H](C)C(N)=O)NC(=O)[C@@H](Cc2ccc(Cl)cc2)NC1=O,350 pM
3,CC(=O)N[C@H]1CC(=O)NC[C@@H](C(=O)N[C@@H](CO)C(=O)N[C@@H](Cc2ccc(O)cc2)C(=O)N[C@H](Cc2ccc3ccccc3c2)C(=O)N[C@@H](CC(C)C)C(=O)N[C@@H](CCCN=C(N)N)C(=O)N2CCC[C@H]2C(=O)N[C@H](C)C(N)=O)NC(=O)[C@@H](Cc2ccc(Cl)cc2)NC1=O,31000 pM
4,CC(=O)N[C@@H]1CC(=O)NCCCC(=O)NC[C@H](C(=O)N[C@@H](CO)C(=O)N[C@@H](Cc2ccc(O)cc2)C(=O)N[C@H](Cc2ccc3ccccc3c2)C(=O)N[C@@H](CC(C)C)C(=O)N[C@@H](CCCN=C(N)N)C(=O)N2CCC[C@H]2C(=O)N[C@H](C)C(N)=O)NC(=O)[C@@H](Cc2ccc(Cl)cc2)NC1=O,180 pM
5,CC(=O)N[C@@H]1CC(=O)N[C@H](C)C(=O)NCC[C@H](C(=O)N[C@@H](CO)C(=O)N[C@@H](Cc2ccc(O)cc2)C(=O)N[C@H](Cc2ccc3ccccc3c2)C(=O)N[C@@H](CC(C)C)C(=O)N[C@@H](CCCN=C(N)N)C(=O)N2CCC[C@H]2C(=O)N[C@H](C)C(N)=O)NC(=O)[C@@H](Cc2ccc(Cl)cc2)NC1=O,570 pM
6,CC(=O)N[C@@H]1CC(=O)N[C@@H](C)C(=O)NCCC[C@H](C(=O)N[C@@H](CO)C(=O)N[C@@H](Cc2ccc(O)cc2)C(=O)N[C@H](Cc2ccc3ccccc3c2)C(=O)N[C@@H](CC(C)C)C(=O)N[C@@H](CCCN=C(N)N)C(=O)N2CCC[C@H]2C(=O)N[C@H](C)C(N)=O)NC(=O)[C@@H](Cc2ccc(Cl)cc2)NC1=O,3300 pM
7,CC(=O)N[C@@H]1CC(=O)N[C@@H](C)C(=O)NCCC[C@H](C(=O)N[C@@H](CO)C(=O)N[C@@H](Cc2ccc(O)cc2)C(=O)N[C@H](CCCN=C(N)N)C(=O)N[C@@H](CC(C)C)C(=O)N[C@@H](CCCN=C(N)N)C(=O)N2CCC[C@H]2C(=O)N[C@H](C)C(N)=O)NC(=O)[C@@H](Cc2ccc(Cl)cc2)NC1=O,350000 pM
8,CC(=O)N[C@@H]1CC(=O)NCC(=O)NCCC[C@H](C(=O)N[C@@H](CO)C(=O)N[C@@H](Cc2ccc(O)cc2)C(=O)N[C@H](Cc2ccc3ccccc3c2)C(=O)N[C@@H](CC(C)C)C(=O)N[C@@H](CCCN=C(N)N)C(=O)N2CCC[C@H]2C(=O)N[C@H](C)C(N)=O)NC(=O)[C@@H](Cc2ccc(Cl)cc2)NC1=O,340 pM
9,CC(=O)N[C@@H]1CCC(=O)NCCCC[C@H](C(=O)N[C@H]2CC(=O)NC[C@@H](C(N)=O)NC(=O)[C@@H]3CCCN3C(=O)[C@@H]3CCCCNC(=O)CC[C@H](NC2=O)C(=O)N[C@H](Cc2ccc4ccccc4c2)C(=O)N[C@@H](CC(C)C)C(=O)N3)NC(=O)[C@@H](Cc2ccc(Cl)cc2)NC1=O,4600 pM
10,CC(=O)N[C@@H]1CC(=O)NCCCC[C@H](C(=O)N[C@@H](CO)C(=O)N[C@@H](Cc2ccc(O)cc2)C(=O)N[C@H](Cc2ccc3ccccc3c2)C(=O)N[C@@H](CC(C)C)C(=O)N[C@@H](CCCN=C(N)N)C(=O)N2CCC[C@H]2C(=O)N[C@H](C)C(N)=O)NC(=O)[C@@H](Cc2ccc(Cl)cc2)NC1=O,820 pM
11,CC(=O)N[C@@H]1CC(=O)N[C@@H](C)C(=O)NCC[C@H](C(=O)N[C@@H](CO)C(=O)N[C@@H](Cc2ccc(O)cc2)C(=O)N[C@H](Cc2ccc3ccccc3c2)C(=O)N[C@@H](CC(C)C)C(=O)N[C@@H](CCCN=C(N)N)C(=O)N2CCC[C@H]2C(=O)N[C@H](C)C(N)=O)NC(=O)[C@@H](Cc2ccc(Cl)cc2)NC1=O,1800 pM
